The text below walks through data of ChEMBL document CHEMBL1125795, “Substrate analogue renin inhibitors containing replacements of histidine in P2 or isosteres of the amide bond between P3 and P2 sites” (J Med Chem, 1991).

pIC50: −log10 of the molar value.

The target in data set [1] is T1, Cathepsin D (Bos taurus, UniProt P80209).
T1 sequence (P80209 whole entry): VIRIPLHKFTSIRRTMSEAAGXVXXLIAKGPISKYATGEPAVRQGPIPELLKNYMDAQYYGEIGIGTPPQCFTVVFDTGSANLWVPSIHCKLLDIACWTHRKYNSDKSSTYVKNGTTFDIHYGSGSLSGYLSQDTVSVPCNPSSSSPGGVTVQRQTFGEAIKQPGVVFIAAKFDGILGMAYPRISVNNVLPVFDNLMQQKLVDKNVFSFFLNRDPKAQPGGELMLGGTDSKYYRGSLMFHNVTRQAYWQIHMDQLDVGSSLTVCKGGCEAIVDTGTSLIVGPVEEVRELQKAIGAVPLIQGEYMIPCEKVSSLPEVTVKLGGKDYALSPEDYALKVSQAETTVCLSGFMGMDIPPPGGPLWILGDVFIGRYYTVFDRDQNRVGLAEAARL
Put plainly: In vitro inhibitory activity against bovine Cathepsin D. The method in brief: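 Bovine cathepsin D (100 munits) acting on hemoglobin at pH 3.2, 20 min, 37 °C. TCA-soluble peptides released were read by absorbance at 280 nm; IC50 taken as the concentration giving 50% inhibition of peptide liberation.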

Data set [2] has as its target T2, Renin (Homo sapiens, UniProt P00797).
T2 sequence (P00797 whole entry): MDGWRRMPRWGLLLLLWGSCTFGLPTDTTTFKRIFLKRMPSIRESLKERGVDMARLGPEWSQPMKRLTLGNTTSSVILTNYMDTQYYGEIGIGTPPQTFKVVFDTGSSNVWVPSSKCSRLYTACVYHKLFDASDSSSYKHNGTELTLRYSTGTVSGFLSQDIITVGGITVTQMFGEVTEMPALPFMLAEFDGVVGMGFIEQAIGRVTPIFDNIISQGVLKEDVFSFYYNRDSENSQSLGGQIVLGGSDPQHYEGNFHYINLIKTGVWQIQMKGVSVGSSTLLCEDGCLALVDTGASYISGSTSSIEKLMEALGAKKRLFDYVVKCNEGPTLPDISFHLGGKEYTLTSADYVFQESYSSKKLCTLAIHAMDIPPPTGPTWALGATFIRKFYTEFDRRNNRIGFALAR
Put plainly: In vitro for inhibitory activity against human renin. In a few lines: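 Endogenous renin and angiotensinogen in human EDTA plasma; incubation mixture of 76 mM maleate pH 5.5, 7.2 mM EDTA, 1% DMSO, 8.3 mM 8-hydroxyquinoline; 2 h at 37 °C, then on ice; angiotensin I measured by radioimmunoassay. At least three inhibitor concentrations bracketing the IC50; IC50 calculated from percent inhibition.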

Data set [3] concerns the target Pepsin A (Sus scrofa, UniProt P00791). Put plainly: In vitro inhibitory activity against porcine Pepsin. The method in brief:
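Porcine pepsin (20 units) digesting hemoglobin at pH 1.8, 10 min, 35.5 °C. Released TCA-soluble peptides measured at 280 nm; IC50 is the concentration halving peptide liberation.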

Data set [4] can be described thus: Plasma renin activity change in salt depleted cynomolgus monkeys after 180 minutes, administration of the compound. It is filed as functional, Cercopithecidae. In a few lines: (§1)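 Cynomolgus monkeys salt-depleted with furosemide 2 mg/kg im daily from 4 days before the experiment; haloperidol 0.3 mg/kg im for sedation on the test day. Conscious chair-restrained animals; systolic pressure by tail-cuff every 5 min, stabilized before dosing. Single oral 30 mg/kg dose, n = 4; PRA from blood samples. Change from T = 0 baseline, mean ± SE.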

Data set [5] is described as follows: Partition coefficient (logP). Type of data set: physicochemical. The following applies: octanol/water. The method in brief: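 Octanol/water partition coefficient measured at pH 7.4.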
Data set [6] in a line: Plasma renin activity change in salt depleted cynomolgus monkeys. It is filed as functional, Cercopithecidae. The method in brief: as §1
Data set [7] can be described thus: Duration of Systolic blood pressure decrease in salt depleted cynomolgus monkeys. Type of data set: functional, Cercopithecidae. In a few lines:
as §1

A short description of data set [8]: Systolic blood pressure change in salt depleted cynomolgus monkeys. It is filed as functional, Cercopithecidae. The method in brief: as §1

Sequence of Pepsin A (P00791 whole entry): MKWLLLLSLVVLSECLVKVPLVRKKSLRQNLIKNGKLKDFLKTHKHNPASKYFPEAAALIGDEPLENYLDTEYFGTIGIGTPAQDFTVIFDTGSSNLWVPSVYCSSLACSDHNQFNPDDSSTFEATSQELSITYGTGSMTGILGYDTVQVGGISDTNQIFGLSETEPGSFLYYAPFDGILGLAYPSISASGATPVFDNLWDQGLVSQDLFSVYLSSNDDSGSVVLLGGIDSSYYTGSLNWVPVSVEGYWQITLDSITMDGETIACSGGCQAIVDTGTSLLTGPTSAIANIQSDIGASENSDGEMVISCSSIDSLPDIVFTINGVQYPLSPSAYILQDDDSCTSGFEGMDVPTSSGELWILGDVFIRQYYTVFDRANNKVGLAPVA

The term pIC50 denotes −log10 of the IC50, conventionally taken in molar units. High values mean a low IC50, low ones a high IC50. In the case of `CC[C@H](C)[C@H](NC(=O)C[C@H](O)[C@H](CC1CCCCC1)NC(=O)[C@H](C)NC(=O)[C@H](Cc1ccccc1)NC(=O)OC(C)(C)C)C(=O)NCc1cnc(C)nc1N`, the negative logarithm of the IC50 (pIC50) in data set [1] was 7.55; in data set [2], 9.28; in data set [3], 6.02.
Turning to `CC[C@H](C)[C@H](NC(=O)[C@@H](C[C@H](O)[C@H](CC(C)C)NC(=O)CNC(=O)[C@H](Cc1ccccc1)NC(=O)OC(C)(C)C)C(C)C)C(=O)NCc1cnc(C)nc1N`, the pIC50 in data set [1] was 5.41; in data set [2], 8.27; in data set [3], 5.85.
For `CC[C@H](C)[C@H](NC(=O)C[C@H](O)[C@@H](CC1CCCCC1)NC(=O)CNC(=O)[C@@H](Cc1ccccc1)NC(=O)OC(C)(C)C)C(=O)NCc1cnc(C)nc1N`, in that order: 4.89, 8.60 and 4.41.
For `CC[C@H](C)[C@H](NC(=O)C[C@H](O)[C@H](CC1CCCCC1)NC(=O)CS(=O)(=O)CC(=O)[C@H](Cc1ccccc1)NC(=O)OC(C)(C)C)C(=O)NCc1cnc(C)nc1N`, the negative-log IC50 (pIC50) in data set [1] is less than 5.00; in data set [2] it was 6.62; in data set [3] it was less than 5.00.
On to `CC[C@H](C)[C@H](NC(=O)C[C@H](O)[C@@H](CC1CCCCC1)NC(=O)CNC(=O)[C@@H](Cc1ccccc1)NC(=O)OC(C)(C)C)C(=O)NCc1cccnc1`, for which the pIC50 was 5.19 in data set [1], 8.55 in data set [2] and 4.40 in data set [3].
One may read the logP as the decadic logarithm of the partition coefficient of the neutral form, usually between octanol and water. Low readings indicate a more hydrophilic compound, high ones a more lipophilic compound. For the compound `CC[C@H](C)[C@H](NC(=O)C[C@H](O)[C@@H](CC1CCCCC1)NC(=O)CCNC(=O)[C@@H](Cc1ccccc1)NC(=O)OC(C)(C)C)C(=O)NCc1cnc(C)nc1N`, the Change in data set [4] is listed as -21.6%; in data set [6], -25.1%. Also, the logP in data set [5] came out at 2.88. The results for the pIC50 in data set [1], in data set [2] and in data set [3] were 5.10, 8.82 and 4.73, respectively.
On to `CC[C@H](C)[C@H](NC(=O)C[C@H](O)[C@H](CC1CCCCC1)NC(=O)CCNC(=O)[C@H](Cc1ccccc1)NC(=O)N1CCOCC1)C(=O)NCc1cnc(C)nc1N`, for which the negative-log IC50 (pIC50) in data set [1] is less than 5.00; in data set [2], 9.55; in data set [3] it was less than 5.00.
Regarding `CC[C@H](C)[C@H](NC(=O)C[C@H](O)[C@H](CC1CCCCC1)NC(=O)CCNC(=O)[C@H](Cc1ccccc1)NC(=O)N1CCC(N(C)C)CC1)C(=O)NCc1cnc(C)nc1N`, the pIC50 is 5.00 in data set [1], 9.24 in data set [2] and less than 5.00 in data set [3].
For `CC[C@H](C)[C@H](NC(=O)[C@@H](C[C@H](O)[C@H](CC(C)C)NC(=O)CCNC(=O)[C@H](Cc1ccccc1)NC(=O)OC(C)(C)C)C(C)C)C(=O)NCc1cnc(C)nc1N` the same measures were 5.33, 8.39 and 6.08.
For `CC[C@H](C)[C@H](NC(=O)C[C@H](O)[C@H](CC1CCCCC1)NC(=O)CSC[C@@H](O)[C@H](Cc1ccccc1)NC(=O)OC(C)(C)C)C(=O)NCc1cnc(C)nc1N` the same measures were 4.14, 8.26 and less than 4.00.
For `CC[C@H](C)[C@H](NC(=O)C[C@H](O)[C@H](CC1CCCCC1)NC(=O)C[S+]([O-])CC(=O)[C@H](Cc1ccccc1)NC(=O)OC(C)(C)C)C(=O)NCc1cnc(C)nc1N` (stereo partly specified), in that order: less than 5.00, 7.15 and less than 5.00.
In the case of `CC[C@H](C)[C@H](NC(=O)C[C@H](O)[C@H](CC1CCCCC1)NC(=O)CSC[C@H](O)[C@H](Cc1ccccc1)NC(=O)OC(C)(C)C)C(=O)NCc1cnc(C)nc1N`, the pIC50 in data set [1] was less than 4.00; in data set [2], 8.20; in data set [3], less than 4.00.
Consider `CC[C@H](C)[C@H](NC(=O)C[C@H](O)[C@H](CC1CCCCC1)NC(=O)CCNC(=O)[C@H](Cc1ccccc1)NC(=O)CCCCCN)C(=O)NCc1cnc(C)nc1N`, for which the pIC50 is less than 5.00 in data set [1], 8.35 in data set [2] and less than 5.00 in data set [3].
For `CC[C@H](C)[C@H](NC(=O)C[C@H](O)[C@H](CC1CCCCC1)NC(=O)CCNC(=O)[C@@H](Cc1ccccc1)NC(=O)CC(C)(C)N)C(=O)NCc1cnc(C)nc1N`, the pIC50 in data set [1] was less than 5.00; in data set [2] it was 8.74; in data set [3] it was less than 5.00.
Consider `CC[C@H](C)[C@H](NC(=O)C[C@H](O)[C@@H](CC1CCCCC1)NC(=O)CCCNC(=O)[C@@H](Cc1ccccc1)NC(=O)OC(C)(C)C)C(=O)NCc1cnc(C)nc1N`, for which the pIC50 in data set [1] is 5.49; in data set [2] it was 7.55; in data set [3], less than 5.00.
For `CC[C@H](C)[C@H](NC(=O)C[C@H](O)[C@H](CC1CCCCC1)NC(=O)CCNC(=O)[C@@H](Cc1ccccc1)NC(=O)N1CCC(C(=O)O)CC1)C(=O)NCc1cnc(C)nc1N`, in that order: less than 5.00, 8.94 and less than 5.00.
For `CC[C@H](C)[C@H](NC(=O)C[C@H](O)[C@H](CC1CCCCC1)NC(=O)CC[C@@H](O)[C@H](Cc1ccccc1)NC(=O)OC(C)(C)C)C(=O)NCc1cnc(C)nc1N`, in that order: less than 5.00, 8.92 and 5.00.
For `CC[C@H](C)[C@H](NC(=O)C[C@H](O)[C@H](Cc1ccccc1)NC(=O)[C@H](Cc1c[nH]cn1)NC(=O)[C@H](Cc1ccccc1)NC(=O)OC(C)(C)C)C(=O)NCc1cccnc1` the same measures were 5.24, 8.54 and less than 5.00.
`CC[C@H](C)[C@H](NC(=O)[C@@H](C[C@H](O)[C@H](CC(C)C)NC(=O)CSCC(=O)[C@H](Cc1ccccc1)NC(=O)OC(C)(C)C)C(C)C)C(=O)NCc1cnc(C)nc1N`: the pIC50 in data set [1] was 5.06; in data set [2] it was 8.27; in data set [3] it was 5.22.
Regarding `CC[C@H](C)[C@H](NC(=O)C[C@H](O)[C@H](CC1CCCCC1)NC(=O)CC[C@H](O)[C@H](Cc1ccccc1)NC(=O)OC(C)(C)C)C(=O)NCc1cnc(C)nc1N`, the values for the negative-log IC50 (pIC50) in data set [1], in data set [2] and in data set [3] were less than 5.00, 8.38 and less than 5.00, respectively.
On to `CCOC(=O)C1CCN(C(=O)N[C@@H](Cc2ccccc2)C(=O)NCCC(=O)N[C@@H](CC2CCCCC2)[C@@H](O)CC(=O)N[C@H](C(=O)NCc2cnc(C)nc2N)[C@@H](C)CC)CC1`, for which the values for the pIC50 in data set [1], in data set [2] and in data set [3] were 5.50, 9.39 and 5.38, respectively.
For `CC[C@H](C)[C@H](NC(=O)C[C@H](O)[C@H](CC1CCCCC1)NC(=O)CCC(=O)[C@H](Cc1ccccc1)NC(=O)OC(C)(C)C)C(=O)NCc1cnc(C)nc1N`, in that order: less than 5.00, 8.07 and less than 5.00.
For the compound `CC[C@H](C)[C@H](NC(=O)C[C@H](O)[C@H](CC1CCCCC1)NC(=O)CCNC(=O)[C@H](Cc1ccccc1)NC(=O)CCC[N+](C)(C)C)C(=O)NCc1cnc(C)nc1N.[Cl-]`, the Change in data set [4] is -78.3%; in data set [6] it was -83.2%; in data set [8], -10.6%. Further, in data set [7], the Duration was greater than 130 min. This compound also gave a logP in data set [5] of 1.53. The negative logarithm of the IC50 (pIC50) in data set [1] was less than 5.00; in data set [2] it was 8.10; in data set [3] it was less than 5.00.
Take `CC[C@H](C)[C@H](NC(=O)C[C@H](O)[C@H](CC1CCCCC1)NC(=O)CCNC(=O)[C@H](Cc1ccccc1)NC(=O)N1CCC(NC(=O)OC(C)(C)C)CC1)C(=O)NCc1cnc(C)nc1N`: the pIC50 is 5.23 in data set [1], 9.19 in data set [2] and less than 5.00 in data set [3].
Regarding `CC[C@H](C)[C@H](NC(=O)C[C@H](O)[C@H](CC1CCCCC1)NC(=O)CCNC(=O)[C@H](Cc1ccccc1)NC(=O)N1CCC(N)CC1)C(=O)NCc1cnc(C)nc1N.Cl.Cl`, the Change is listed as -89.3% in data set [4], -90.5% in data set [6] and -24.7% in data set [8]. For the same compound, in data set [7], the Duration is given as greater than 180 min. In addition, in data set [5], the lipophilicity (logP) turned out to be 1.83. In addition, the negative logarithm of the IC50 (pIC50) in data set [1] is 5.07; in data set [2], 9.12; in data set [3], less than 5.00.
`CC[C@H](C)[C@H](NC(=O)C[C@H](O)[C@H](CC1CCCCC1)NC(=O)CCNC(=O)[C@@H](N)Cc1ccccc1)C(=O)NCc1cnc(C)nc1N`: the negative-log IC50 (pIC50) in data set [1] was less than 5.00; in data set [2], 7.71; in data set [3], less than 5.00.
